Experimental data of several laboratories.
Protocols differ between the studies behind these lines.
CHRM1: Muscarinic acetylcholine receptor M1 (CHRM1, Homo sapiens, UniProt P11229)
PRCP: Lysosomal Pro-X carboxypeptidase (PRCP, Homo sapiens, UniProt P42785)
MDM2: E3 ubiquitin-protein ligase Mdm2 (MDM2, Homo sapiens, UniProt Q00987)

The Ki of `COc1ccc(CCNC[C@H](O)c2ccc(O)cc2)cc1OC` is reported as 2100 nM (Beta-3 adrenergic receptor (ADRB3, Homo sapiens, UniProt P13945); cell-free assay).
`Cc1cc(N2CCNCC2)nc2ccccc12` has a Ki of greater than 31600 nM (CHRM1; ligand displacement, radioligand; cell membranes).
`CC[C@H](C)[C@H](NC(=O)[C@H](CCCNC(=N)N)NC(=O)[C@H](CCCCN)NC(=O)[C@@H]1CCCN1C(=O)[C@@H](N)Cc1c[nH]c2ccccc12)C(=O)N[C@@H](C)C(=O)O` has a Kd of 47000 nM (N-terminal Xaa-Pro-Lys N-methyltransferase 1 (Homo sapiens, UniProt Q9BV86); binding, ITC; pH 7.5).
The IC50 of `CC(=O)[C@@]1(O)CC[C@H]2[C@@H]3C=C(Cl)C4=CC(=O)[C@@H]5C[C@@H]5[C@]4(C)[C@H]3CC[C@@]21C` is reported as 3 nM (Progesterone receptor (PGR, Homo sapiens, UniProt P06401); enzyme activity).
`COc1cc(C(=O)N2CC[C@@H](O)[C@@H](N)C2)cc2nc(-c3cc4ccccc4n3CC3CC3)n(C)c12` has an IC50 of 12600 nM (CHRM1; calcium signal, antagonist, fluorescence).
`Cc1cc(C)nc(Nc2ncc(C(=O)NCCc3c(C)[nH]c4ccccc34)cn2)c1` has an IC50 of 16000 nM (Cytochrome P450 1A2 (CYP1A2, Homo sapiens, UniProt P05177); enzyme activity, inhibitor; human, liver microsomes).
`CC(C)C[C@H](NC(=O)[C@H](Cc1ccccc1)NC(=O)c1cnccn1)B(O)O` gave an IC50 of 12400 nM (PRCP; enzyme activity, inhibitor).
`CC(=O)N[C@@H](CC(C)C)C(=O)N[C@H](C(=O)N[C@@H](Cc1ccccc1)C(=O)N[C@@]1(C)CCCC=CCCC[C@@](C)(C(=O)N[C@@H](CCC(N)=O)C(=O)N[C@@H](CC(C)C)C(=O)N[C@H](C(=O)N[C@@H](CO)C(N)=O)[C@@H](C)O)NC(=O)[C@H](Cc2c[nH]c3ccccc23)NC(=O)[C@H](Cc2ccc(O)cc2)NC(=O)[C@H](CCC(=O)O)NC1=O)[C@@H](C)O` gave an IC50 of 49 nM (MDM2; ligand displacement, FP).
For `CCc1nnc(NS(=O)(=O)c2ccc(NC(=S)NC(=O)/C=C/c3ccc(F)cc3)cc2)s1`, the Kb was 8.8 nM (Prostaglandin E2 receptor EP2 subtype (PTGER2, Homo sapiens, UniProt P43116); cAMP, antagonist, TR-FRET).
`CC(=O)N[C@H](C(=O)N[C@@H](CC(=O)O)C(=O)N[C@@H](CC(=O)O)C(=O)N[C@@H](Cc1ccccc1)C(=O)N[C@@H](CC(=O)O)C(=O)N[C@@H](CCCNC(=N)N)C(=O)N[C@H](C(=O)N[C@@H](Cc1c[nH]c2ccccc12)C(=O)N[C@@H](CCC(N)=O)C(=O)NCC(=O)N[C@@H](CC(C)C)C(=O)N[C@H](C(=O)NCC(=O)N[C@@H](CC(C)C)C(N)=O)C(C)C)C(C)C)C(C)C` has a Kd of 41000 nM (MDM2; ligand displacement, FP).
The Ki of `CC(C)[C@@H]1NC(=O)[C@H](CO)NC(=O)[C@H](CO)NC(=O)[C@H](CO)N(C)C(=O)[C@H](CC(=O)O)NC(=O)[C@H](CO)NC(=O)[C@H](Cc2ccccc2)NC(=O)CSC[C@@H](C(=O)NCC(N)=O)NC(=O)[C@H](CC(N)=O)NC(=O)[C@H](CCCNC(=N)N)NC(=O)[C@H](C)NC(=O)[C@H](Cc2ccc(-c3ccccc3)cc2)NC(=O)[C@H](CC(N)=O)NC(=O)[C@@H]2CCCN2C1=O` is reported as greater than 8060 nM (MDM2; ligand displacement, TR-FRET).
`CC(C)[C@H](N)C(=O)N1CCC[C@H]1B(O)O` has an IC50 of 50300 nM (PRCP; enzyme activity, inhibitor).
`N[C@@H](C[C@]1(C(=O)O)C[C@H]2OC[C@@H](O)[C@@H](O)[C@H]2O1)C(=O)O` has a Ki of 1400 nM (Glutamate receptor ionotropic, kainate 3 (Rattus norvegicus, UniProt P42264, T520A); ligand displacement, radioligand).
`N[C@@H](CCP(=O)(O)O)C(=O)O` has an EC50 of 58.9 nM (Metabotropic glutamate receptor 8 (Grm8, Rattus norvegicus, UniProt P70579); calcium signal, agonist).
The IC50 of `N#CC(CCN1CCC(N)CC1)(c1ccccc1)c1ccccc1` is reported as greater than 100000 nM (Potassium voltage-gated channel subfamily A member 3 (Kcna3, Mus musculus, UniProt P16390); ion current, inhibitor, patch clamp).
The IC50 of `C[N+]1(C)CCC(OC(=O)C(c2ccccc2)c2ccccc2)CC1` is reported as 4.67 nM (CHRM1; ligand displacement, radioligand).
For `O=P(O)(O)C(CCCc1cccc(Oc2ccccc2)c1)S(=O)(=O)O` (centres unmarked), the Ki was 20 nM (4,4'-diapophytoene synthase (Staphylococcus aureus, UniProt A9JQL9); enzyme activity, inhibitor).
